This passage reports inhibition and IC50 results from ChEMBL document CHEMBL1165965, “Synthesis and structure-activity relationships of 1,2,3,4-tetrahydropyrido[2,3-b]pyrazines as potent and selective inhibitors of the anaplastic lymphoma kinase” (Bioorg Med Chem, 2010).

Experiment [1] deals with T1, Serine/threonine-protein kinase BRSK1 (Homo sapiens) (UniProt Q8TDC3).
T1 sequence (whole entry): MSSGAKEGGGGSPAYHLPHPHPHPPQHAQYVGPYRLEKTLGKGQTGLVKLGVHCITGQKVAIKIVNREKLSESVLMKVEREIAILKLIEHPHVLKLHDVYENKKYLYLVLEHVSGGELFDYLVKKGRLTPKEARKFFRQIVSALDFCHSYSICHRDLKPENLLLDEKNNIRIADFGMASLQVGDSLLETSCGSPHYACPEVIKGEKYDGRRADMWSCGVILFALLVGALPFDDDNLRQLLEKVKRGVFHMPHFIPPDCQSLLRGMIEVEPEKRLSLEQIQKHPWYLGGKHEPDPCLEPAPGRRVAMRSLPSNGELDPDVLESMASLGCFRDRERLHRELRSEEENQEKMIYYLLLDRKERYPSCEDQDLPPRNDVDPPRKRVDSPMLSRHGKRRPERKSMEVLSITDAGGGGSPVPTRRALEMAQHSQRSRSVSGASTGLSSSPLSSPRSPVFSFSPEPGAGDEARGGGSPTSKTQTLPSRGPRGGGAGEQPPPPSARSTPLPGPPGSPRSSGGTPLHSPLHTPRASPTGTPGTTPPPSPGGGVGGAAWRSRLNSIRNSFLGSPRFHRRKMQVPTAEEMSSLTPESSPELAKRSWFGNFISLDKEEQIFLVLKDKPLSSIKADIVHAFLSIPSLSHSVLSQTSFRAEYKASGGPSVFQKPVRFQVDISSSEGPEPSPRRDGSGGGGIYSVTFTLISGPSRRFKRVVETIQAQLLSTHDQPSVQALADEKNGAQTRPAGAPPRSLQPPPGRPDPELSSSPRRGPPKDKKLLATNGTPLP
As to the kind of experiment: Inhibition of BRSK1 at 1 uM. In a few lines: (§1)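 Ambit KINOMEscan screen at a single concentration across a 250–400 kinase panel, recorded as percent inhibition. Selectivity was expressed as S(90), the fraction of kinases inhibited >90%.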

Experiment [2] has as its target Cyclin-dependent kinase 8 (Homo sapiens) (UniProt P49336). As to the kind of experiment: Inhibition of CDK8 at 1 uM.
The target of experiment [3] is ALK tyrosine kinase receptor (Homo sapiens, UniProt Q9UM73). Briefly: Inhibition of ALK by time-resolved fluorescence assay. In a few lines:
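Baculovirus-expressed ALK (30 ng/ml) on plates coated with GST–PLC-gamma substrate in TBS. Reaction ran 15 min at 37 °C. Europium-labeled anti-phosphotyrosine antibody was added for 1 h at 37 °C, then enhancement solution for 30 min, and TRF was read. IC50 came from a variable-slope sigmoidal fit of % inhibition vs log concentration.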

Experiment [4] concerns Mast/stem cell growth factor receptor Kit (Homo sapiens), P10721 [D816V]. Briefly: Inhibition of KIT D816V mutant at 1 uM. In a few lines: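 Single-concentration screen on the Ambit KINOMEscan platform, run against a panel of 250–400 kinases. Per-kinase inhibition was also summarized as S(90), the fraction of kinases inhibited by more than 90%.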
Chain of Mast/stem cell growth factor receptor Kit (Homo sapiens), P10721 [D816V] (P10721 whole entry D816V): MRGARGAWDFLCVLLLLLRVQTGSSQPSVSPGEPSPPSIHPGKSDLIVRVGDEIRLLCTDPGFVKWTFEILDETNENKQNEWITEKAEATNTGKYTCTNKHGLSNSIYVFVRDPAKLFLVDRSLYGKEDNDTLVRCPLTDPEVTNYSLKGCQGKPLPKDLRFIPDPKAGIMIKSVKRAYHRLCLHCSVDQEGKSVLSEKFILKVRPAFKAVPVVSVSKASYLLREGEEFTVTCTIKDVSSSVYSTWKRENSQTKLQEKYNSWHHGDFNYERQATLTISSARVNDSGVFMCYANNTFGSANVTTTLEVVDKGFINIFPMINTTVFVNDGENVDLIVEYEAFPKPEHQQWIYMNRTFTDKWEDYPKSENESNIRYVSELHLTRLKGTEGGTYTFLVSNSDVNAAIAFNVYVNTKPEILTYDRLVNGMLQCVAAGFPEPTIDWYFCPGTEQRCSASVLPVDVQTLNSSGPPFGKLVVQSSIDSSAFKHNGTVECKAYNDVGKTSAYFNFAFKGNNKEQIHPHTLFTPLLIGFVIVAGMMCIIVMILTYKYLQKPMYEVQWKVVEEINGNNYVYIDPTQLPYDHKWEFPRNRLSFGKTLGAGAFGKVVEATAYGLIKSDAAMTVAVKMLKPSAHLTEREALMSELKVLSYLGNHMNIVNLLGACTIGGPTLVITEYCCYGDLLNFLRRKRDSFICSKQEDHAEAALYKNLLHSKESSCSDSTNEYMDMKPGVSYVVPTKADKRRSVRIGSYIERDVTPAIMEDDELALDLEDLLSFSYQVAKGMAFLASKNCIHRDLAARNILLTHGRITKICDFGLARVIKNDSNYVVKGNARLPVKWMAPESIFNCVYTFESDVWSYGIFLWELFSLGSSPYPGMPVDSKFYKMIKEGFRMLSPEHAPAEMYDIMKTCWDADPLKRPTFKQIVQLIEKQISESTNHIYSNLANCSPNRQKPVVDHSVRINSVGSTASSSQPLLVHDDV
The target of experiment [5] is T2, Serine/threonine-protein kinase DCLK3 (Homo sapiens) (UniProt Q9C098).
T2 sequence (whole entry): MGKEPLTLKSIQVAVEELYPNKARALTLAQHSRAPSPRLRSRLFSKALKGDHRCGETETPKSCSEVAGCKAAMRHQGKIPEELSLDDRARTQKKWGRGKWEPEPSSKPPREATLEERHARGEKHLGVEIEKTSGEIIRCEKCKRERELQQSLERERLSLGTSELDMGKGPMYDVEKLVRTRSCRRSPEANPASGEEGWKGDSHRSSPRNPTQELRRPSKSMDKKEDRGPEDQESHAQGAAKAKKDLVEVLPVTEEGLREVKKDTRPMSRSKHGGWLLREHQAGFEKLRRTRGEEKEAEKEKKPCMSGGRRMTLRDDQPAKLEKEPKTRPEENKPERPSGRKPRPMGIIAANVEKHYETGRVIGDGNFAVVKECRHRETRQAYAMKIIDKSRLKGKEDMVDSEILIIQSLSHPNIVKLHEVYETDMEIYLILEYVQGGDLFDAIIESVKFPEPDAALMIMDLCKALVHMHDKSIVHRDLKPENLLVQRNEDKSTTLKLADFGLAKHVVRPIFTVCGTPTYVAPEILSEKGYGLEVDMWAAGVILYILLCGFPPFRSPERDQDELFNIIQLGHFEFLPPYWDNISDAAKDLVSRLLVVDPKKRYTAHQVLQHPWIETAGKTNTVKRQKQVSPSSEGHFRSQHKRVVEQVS
Briefly: Inhibition of DCAMKL3 at 1 uM.

Experiment [6] concerns the target T3, Activin receptor type-1 (Homo sapiens) (UniProt Q04771).
T3 sequence (whole entry): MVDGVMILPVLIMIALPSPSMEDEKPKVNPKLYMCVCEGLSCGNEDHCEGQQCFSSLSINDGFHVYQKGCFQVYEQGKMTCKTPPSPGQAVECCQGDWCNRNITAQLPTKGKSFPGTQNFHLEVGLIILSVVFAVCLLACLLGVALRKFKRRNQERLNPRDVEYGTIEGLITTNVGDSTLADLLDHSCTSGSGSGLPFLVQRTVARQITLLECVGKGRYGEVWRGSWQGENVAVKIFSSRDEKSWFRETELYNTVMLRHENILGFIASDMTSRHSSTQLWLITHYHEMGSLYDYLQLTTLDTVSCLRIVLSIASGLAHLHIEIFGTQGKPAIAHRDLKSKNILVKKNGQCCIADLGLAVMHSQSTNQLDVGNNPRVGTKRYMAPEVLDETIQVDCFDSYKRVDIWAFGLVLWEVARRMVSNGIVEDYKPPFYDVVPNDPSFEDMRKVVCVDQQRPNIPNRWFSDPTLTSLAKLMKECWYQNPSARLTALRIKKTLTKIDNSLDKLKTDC
As to the kind of experiment: Inhibition of ACVR1 at 1 uM. In a few lines: as §1

The target of experiment [7] is Serine/threonine-protein kinase MRCK alpha (Homo sapiens) (UniProt Q5VT25). As to the kind of experiment: Inhibition of MRCKA at 1 uM. The essentials: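 Kinase-panel screen using KINOMEscan technology, with 250–400 kinases per panel. Each compound was tested at a single concentration, and inhibition of each kinase was recorded. Selectivity was summarised as S(90), the fraction of kinases inhibited by more than 90%.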
Chain of Serine/threonine-protein kinase MRCK alpha (Homo sapiens) (Q5VT25 whole entry): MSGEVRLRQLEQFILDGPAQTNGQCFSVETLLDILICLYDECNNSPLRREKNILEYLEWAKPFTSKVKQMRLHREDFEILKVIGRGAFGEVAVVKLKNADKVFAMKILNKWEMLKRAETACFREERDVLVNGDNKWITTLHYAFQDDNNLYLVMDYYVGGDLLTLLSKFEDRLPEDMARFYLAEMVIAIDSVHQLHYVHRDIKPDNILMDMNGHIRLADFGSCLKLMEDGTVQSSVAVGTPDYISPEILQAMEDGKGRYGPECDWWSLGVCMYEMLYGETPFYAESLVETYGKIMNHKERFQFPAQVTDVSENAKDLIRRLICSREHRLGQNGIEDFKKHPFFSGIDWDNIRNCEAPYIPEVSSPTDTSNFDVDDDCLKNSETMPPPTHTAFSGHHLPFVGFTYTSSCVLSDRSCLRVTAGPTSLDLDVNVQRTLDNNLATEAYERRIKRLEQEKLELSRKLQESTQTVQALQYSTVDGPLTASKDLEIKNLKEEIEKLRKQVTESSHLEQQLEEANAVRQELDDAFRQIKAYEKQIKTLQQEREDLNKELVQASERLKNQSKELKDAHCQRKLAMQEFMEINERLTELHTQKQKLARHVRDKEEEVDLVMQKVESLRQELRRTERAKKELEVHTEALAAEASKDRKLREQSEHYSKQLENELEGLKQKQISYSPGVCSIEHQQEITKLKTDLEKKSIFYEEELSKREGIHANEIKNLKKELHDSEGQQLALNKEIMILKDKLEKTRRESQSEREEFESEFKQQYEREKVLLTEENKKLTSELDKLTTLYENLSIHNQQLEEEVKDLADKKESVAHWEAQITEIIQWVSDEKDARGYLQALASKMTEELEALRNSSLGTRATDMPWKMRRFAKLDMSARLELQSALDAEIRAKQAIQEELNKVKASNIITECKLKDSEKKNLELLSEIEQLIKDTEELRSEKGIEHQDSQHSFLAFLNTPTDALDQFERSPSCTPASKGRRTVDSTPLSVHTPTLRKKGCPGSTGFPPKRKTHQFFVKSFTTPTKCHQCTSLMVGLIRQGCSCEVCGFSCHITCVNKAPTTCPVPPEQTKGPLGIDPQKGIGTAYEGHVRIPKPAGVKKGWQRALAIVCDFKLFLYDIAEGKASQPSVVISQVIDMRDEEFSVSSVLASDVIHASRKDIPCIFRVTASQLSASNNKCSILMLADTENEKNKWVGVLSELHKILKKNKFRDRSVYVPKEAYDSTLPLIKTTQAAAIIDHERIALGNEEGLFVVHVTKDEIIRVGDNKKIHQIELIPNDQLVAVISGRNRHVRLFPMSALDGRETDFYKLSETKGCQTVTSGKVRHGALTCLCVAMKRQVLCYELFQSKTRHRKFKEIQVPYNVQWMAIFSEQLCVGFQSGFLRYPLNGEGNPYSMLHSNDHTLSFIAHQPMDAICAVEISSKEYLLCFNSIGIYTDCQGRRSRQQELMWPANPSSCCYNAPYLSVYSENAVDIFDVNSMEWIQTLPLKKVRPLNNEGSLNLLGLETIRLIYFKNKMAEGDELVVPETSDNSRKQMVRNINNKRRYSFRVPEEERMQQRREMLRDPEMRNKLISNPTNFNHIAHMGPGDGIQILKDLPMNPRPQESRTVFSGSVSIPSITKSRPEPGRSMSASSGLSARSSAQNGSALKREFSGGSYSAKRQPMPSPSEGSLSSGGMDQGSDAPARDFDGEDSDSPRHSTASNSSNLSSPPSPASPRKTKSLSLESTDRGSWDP

The test system of experiment [8] is Phosphatidylinositol 4,5-bisphosphate 3-kinase catalytic subunit alpha isoform (Homo sapiens), P42336 [E545K]. Briefly: Inhibition of PIK3CA E545K mutant at 1 uM.

By inhibition is commonly meant the change of the read-out against control, counted positive when it falls. In general, IC50 refers to the midpoint of a concentration-inhibition curve.

Chain of ALK tyrosine kinase receptor (Q9UM73 whole entry): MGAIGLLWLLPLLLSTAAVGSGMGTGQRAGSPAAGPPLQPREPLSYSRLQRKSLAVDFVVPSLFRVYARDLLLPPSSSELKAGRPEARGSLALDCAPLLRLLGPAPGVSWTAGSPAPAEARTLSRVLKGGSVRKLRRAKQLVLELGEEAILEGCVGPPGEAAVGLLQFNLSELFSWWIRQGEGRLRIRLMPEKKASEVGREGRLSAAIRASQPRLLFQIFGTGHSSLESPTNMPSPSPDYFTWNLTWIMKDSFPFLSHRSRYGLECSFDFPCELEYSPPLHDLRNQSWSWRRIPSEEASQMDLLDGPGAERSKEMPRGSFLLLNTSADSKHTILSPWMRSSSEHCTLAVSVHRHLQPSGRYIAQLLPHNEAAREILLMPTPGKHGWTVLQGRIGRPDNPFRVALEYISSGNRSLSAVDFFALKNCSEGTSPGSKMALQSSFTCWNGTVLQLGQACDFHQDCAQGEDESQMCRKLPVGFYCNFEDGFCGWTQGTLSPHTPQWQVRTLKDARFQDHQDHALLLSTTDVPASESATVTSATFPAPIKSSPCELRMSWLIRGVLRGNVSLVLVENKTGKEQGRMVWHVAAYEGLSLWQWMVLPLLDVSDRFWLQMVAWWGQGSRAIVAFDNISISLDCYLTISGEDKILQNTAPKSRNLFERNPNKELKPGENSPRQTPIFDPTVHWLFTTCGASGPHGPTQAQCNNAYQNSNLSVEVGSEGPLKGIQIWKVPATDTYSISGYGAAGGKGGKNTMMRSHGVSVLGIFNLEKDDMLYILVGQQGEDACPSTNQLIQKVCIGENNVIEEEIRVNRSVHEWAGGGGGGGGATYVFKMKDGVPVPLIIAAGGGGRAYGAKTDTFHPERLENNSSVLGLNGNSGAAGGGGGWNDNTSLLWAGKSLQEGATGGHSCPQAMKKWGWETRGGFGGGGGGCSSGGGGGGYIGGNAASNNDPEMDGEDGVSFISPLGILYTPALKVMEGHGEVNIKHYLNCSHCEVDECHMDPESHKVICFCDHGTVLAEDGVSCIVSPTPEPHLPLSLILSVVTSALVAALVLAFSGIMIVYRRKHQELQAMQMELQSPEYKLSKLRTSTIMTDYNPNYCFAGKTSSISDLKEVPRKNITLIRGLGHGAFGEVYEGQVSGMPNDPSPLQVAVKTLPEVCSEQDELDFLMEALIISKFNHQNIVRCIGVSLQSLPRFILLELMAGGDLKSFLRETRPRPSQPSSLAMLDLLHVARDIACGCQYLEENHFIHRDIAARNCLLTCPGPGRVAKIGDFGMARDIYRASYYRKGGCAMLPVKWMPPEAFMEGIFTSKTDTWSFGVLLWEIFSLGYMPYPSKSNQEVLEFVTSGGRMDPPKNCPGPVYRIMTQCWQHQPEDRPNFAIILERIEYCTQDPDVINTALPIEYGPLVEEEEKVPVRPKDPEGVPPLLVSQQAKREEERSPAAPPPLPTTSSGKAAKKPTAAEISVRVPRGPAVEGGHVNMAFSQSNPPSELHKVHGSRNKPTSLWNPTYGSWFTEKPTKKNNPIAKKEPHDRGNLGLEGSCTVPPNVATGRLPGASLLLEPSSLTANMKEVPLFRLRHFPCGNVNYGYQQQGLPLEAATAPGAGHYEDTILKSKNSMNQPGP
Chain of Cyclin-dependent kinase 8 (Homo sapiens) (P49336 whole entry): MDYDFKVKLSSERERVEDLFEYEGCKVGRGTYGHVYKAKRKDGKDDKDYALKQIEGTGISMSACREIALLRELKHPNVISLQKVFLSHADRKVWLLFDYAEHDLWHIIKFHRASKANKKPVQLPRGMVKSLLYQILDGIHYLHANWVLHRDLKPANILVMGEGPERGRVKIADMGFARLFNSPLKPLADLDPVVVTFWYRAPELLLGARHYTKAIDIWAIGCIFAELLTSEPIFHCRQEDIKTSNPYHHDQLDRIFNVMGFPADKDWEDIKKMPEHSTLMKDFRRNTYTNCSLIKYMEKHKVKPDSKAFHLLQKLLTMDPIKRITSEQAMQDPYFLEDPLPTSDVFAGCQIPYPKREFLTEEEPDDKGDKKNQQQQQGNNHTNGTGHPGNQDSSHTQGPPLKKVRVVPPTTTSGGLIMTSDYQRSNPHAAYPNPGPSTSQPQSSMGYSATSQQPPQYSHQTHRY

Take `FC(F)(F)c1ccc(Cl)cc1CN1CCNc2ncc(-c3ccnc(N4CCNCC4)c3)cc21`: the inhibition in experiment [1] is < 50%; in experiment [2], < 50%; in experiment [4], 76%; in experiment [5], 99%; in experiment [6], < 50%; in experiment [7] it was < 50%. Besides, in experiment [8], the inhibition was < 50%. For the same compound, the IC50 in experiment [3] was 10 nM.
Turning to `CN1CCN(c2ccc(-c3cnc4c(c3)N(Cc3cc(F)ccc3F)CCN4)cn2)CC1`, the inhibition was < 50% in experiment [1]; < 50% in experiment [2]; < 50% in experiment [4]; 89% in experiment [5]; < 50% in experiment [6]; < 50% in experiment [7]. Moreover, in experiment [8], the inhibition is < 50%. This compound showed a half-maximal inhibitory concentration (IC50) in experiment [3] of 33 nM.
As for `CN1CCN(c2ccc(-c3cnc4c(c3)N(Cc3cc(Cl)ccc3Cl)CCN4)cn2)CC1`, the inhibition is < 50% in experiment [1]; < 50% in experiment [2]; < 50% in experiment [4]; 84% in experiment [5]; < 50% in experiment [6]; < 50% in experiment [7]. Further, the inhibition in experiment [8] is < 50%. For the same compound, the IC50 in experiment [3] came to 11 nM.
For `O=C(O)c1ccc(-c2cnc3c(c2)N(Cc2cc(Cl)ccc2C(F)(F)F)CCN3)cc1`, the inhibition in experiment [1], in experiment [4], in experiment [6] and in experiment [7] was < 50% in each case. Inhibition in experiment [3] was half-maximal at 1300 nM (IC50).
Consider `CN1CCN(c2ccc(-c3cnc4c(c3)N(Cc3cc(Cl)ccc3C(F)(F)F)CCN4)cn2)CC1`, for which the inhibition was < 50% in experiment [1]; < 50% in experiment [2]; < 50% in experiment [4]; 75% in experiment [5]; < 50% in experiment [6]; < 50% in experiment [7]. Besides, the inhibition in experiment [8] was < 50%.
As for `COC1CCN(C(=O)c2ccc(-c3cnc4c(c3)N(Cc3cc(Cl)ccc3C(F)(F)F)CCN4)cc2)CC1`, the inhibition in experiment [1], in experiment [4], in experiment [6] and in experiment [7] was < 50% throughout. In experiment [3], this compound displayed an IC50 of 40 nM.
Turning to `O=C(c1ccc(-c2cnc3c(c2)N(Cc2cc(Cl)ccc2C(F)(F)F)CCN3)cc1)N1CCC(N2CCCC2)CC1`, the inhibition in experiment [1], in experiment [4], in experiment [6] and in experiment [7] was < 50% in each case. Besides, the IC50 in experiment [3] was determined as 10 nM.
`CN1CCN(c2ccc(-c3cnc4c(c3)N(Cc3c(F)ccc(F)c3Cl)CCN4)cn2)CC1`: the inhibition in experiment [1], in experiment [2], in experiment [4], in experiment [5], in experiment [6] and in experiment [7] was < 50% in each case. For the same compound, the inhibition in experiment [8] was < 50%.
On to `O=C(c1ccc(-c2cnc3c(c2)N(Cc2cc(Cl)ccc2C(F)(F)F)CCN3)cc1)N1CCCCC1`, for which the inhibition in experiment [1], in experiment [4], in experiment [6] and in experiment [7] was < 50% in each case. The half-maximal inhibitory concentration (IC50) in experiment [3] is 121 nM.
On to `CC(=O)N1CCN(c2cc(-c3cnc4c(c3)N(Cc3cc(Cl)ccc3C(F)(F)F)CCN4)ccn2)CC1`, for which the inhibition in experiment [1] was < 50%; in experiment [2], < 50%; in experiment [4], < 50%; in experiment [5], 92%; in experiment [6], < 50%; in experiment [7] it was < 50%. The inhibition in experiment [8] is < 50%. This compound also returned an IC50 in experiment [3] of 17 nM.
